# Source: ChEMBL document CHEMBL3297663, “Synthesis and evaluation of (E)-2-(acrylamido)cyclohex-1-enecarboxylic acid derivatives as HCA1, HCA2, and HCA3 receptor agonists” (Bioorg Med Chem, 2014)
# Activity calls are given as the source filed them. The calls are words filed in the database; no cut-off is given here.
# Key:
# Format in all cases: functional, cell-based
# [1] = target: T1, Hydroxycarboxylic acid receptor 2 (Homo sapiens, UniProt Q8TDS4); test: Agonist activity at human HCA2 receptor expressed in Flp-In-293 cells assessed as inhibition of forskolin-induced cAMP accumulation after 30 mins
# T1 sequence (Q8TDS4 whole entry): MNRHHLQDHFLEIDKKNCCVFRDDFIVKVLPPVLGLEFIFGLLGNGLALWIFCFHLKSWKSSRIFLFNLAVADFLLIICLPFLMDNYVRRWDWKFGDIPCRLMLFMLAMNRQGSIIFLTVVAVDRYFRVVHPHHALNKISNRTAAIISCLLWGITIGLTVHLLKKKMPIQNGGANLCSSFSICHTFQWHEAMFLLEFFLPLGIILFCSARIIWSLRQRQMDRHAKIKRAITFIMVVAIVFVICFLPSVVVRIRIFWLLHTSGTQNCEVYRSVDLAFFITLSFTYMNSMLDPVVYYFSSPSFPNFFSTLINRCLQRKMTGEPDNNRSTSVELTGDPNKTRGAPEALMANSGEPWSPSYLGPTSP
# In short: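 EC50 values come from an intracellular cAMP assay in Flp-In-293 cells stably expressing the receptor (10,000 cells/well). Cells were co-incubated 30 min with forskolin and compound in PBS, 2% BSA and 0.5 mM IBMX. Values are mean ± SD of at least three experiments, each in duplicate.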
# [2] = target: Hydroxycarboxylic acid receptor 3 (Homo sapiens) (UniProt P49019); test: Agonist activity at human HCA3 receptor expressed in Flp-In-293 cells assessed as inhibition of forskolin-induced cAMP accumulation at 50 uM after 30 mins
# Chain of Hydroxycarboxylic acid receptor 3 (Homo sapiens) (P49019 whole entry): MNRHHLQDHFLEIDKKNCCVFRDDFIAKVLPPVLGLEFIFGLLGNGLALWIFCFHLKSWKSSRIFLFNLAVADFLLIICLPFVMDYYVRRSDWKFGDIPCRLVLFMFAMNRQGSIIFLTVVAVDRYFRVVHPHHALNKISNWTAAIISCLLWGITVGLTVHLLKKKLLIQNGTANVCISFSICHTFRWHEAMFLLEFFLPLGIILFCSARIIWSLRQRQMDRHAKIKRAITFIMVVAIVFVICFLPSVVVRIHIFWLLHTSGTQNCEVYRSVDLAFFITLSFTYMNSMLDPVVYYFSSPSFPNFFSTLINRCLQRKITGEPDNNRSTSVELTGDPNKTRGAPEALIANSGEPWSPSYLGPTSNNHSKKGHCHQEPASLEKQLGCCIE
# In short: (§1)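 Flp-In-293 cells stably transfected with HCA receptor plasmids were plated at 10,000 cells/well. They were stimulated with forskolin plus compound for 30 min in PBS with 2% BSA and 0.5 mM IBMX. Inhibition of cAMP accumulation at a single compound concentration is expressed as % of the forskolin-stimulated level (set to 100%). Values are mean ± SD of at least three experiments, each in duplicate.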
# [3] = target: Hydroxycarboxylic acid receptor 1 (Homo sapiens) (UniProt Q9BXC0); test: Agonist activity at human HCA1 receptor expressed in Flp-In-293 cells assessed as inhibition of forskolin-induced cAMP accumulation at 50 uM after 30 mins; in short: as §1
# Chain of Hydroxycarboxylic acid receptor 1 (Homo sapiens) (Q9BXC0 whole entry): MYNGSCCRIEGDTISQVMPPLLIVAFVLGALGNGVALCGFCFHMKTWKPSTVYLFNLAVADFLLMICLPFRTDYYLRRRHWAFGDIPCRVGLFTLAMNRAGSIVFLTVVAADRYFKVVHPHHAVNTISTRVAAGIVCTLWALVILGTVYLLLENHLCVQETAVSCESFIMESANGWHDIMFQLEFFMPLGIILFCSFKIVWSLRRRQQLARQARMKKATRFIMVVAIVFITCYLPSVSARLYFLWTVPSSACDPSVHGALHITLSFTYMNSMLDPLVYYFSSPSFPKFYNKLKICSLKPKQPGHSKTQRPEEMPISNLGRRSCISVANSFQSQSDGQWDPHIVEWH
# [4] = target: T1, Hydroxycarboxylic acid receptor 2; test: Agonist activity at human HCA2 receptor expressed in Flp-In-293 cells assessed as inhibition of forskolin-induced cAMP accumulation at 50 uM after 30 mins; in short: as §1
# [5] = target: Hydroxycarboxylic acid receptor 1 (Homo sapiens) (UniProt Q9BXC0); test: Agonist activity at human HCA1 receptor expressed in Flp-In-293 cells assessed as inhibition of forskolin-induced cAMP accumulation up to 50 uM after 30 mins
# In short: (§2)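 Stable HCA-expressing Flp-In-293 cells (10,000/well) were treated with compound plus forskolin for 30 min in PBS containing 2% BSA and 0.5 mM IBMX. The value is the maximal % inhibition of forskolin-stimulated cAMP, with the forskolin-only level taken as 100%. Data are mean ± SD from at least three experiments, each in duplicate.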
# [6] = target: Hydroxycarboxylic acid receptor 3 (Homo sapiens) (UniProt P49019); test: Agonist activity at human HCA3 receptor expressed in Flp-In-293 cells assessed as inhibition of forskolin-induced cAMP accumulation up to 50 uM after 30 mins; in short: as §2
# [7] = target: T1, Hydroxycarboxylic acid receptor 2; test: Agonist activity at human HCA2 receptor expressed in Flp-In-293 cells assessed as inhibition of forskolin-induced cAMP accumulation up to 50 uM after 30 mins; in short: as §2
Structure (SMILES),EC50 [1] [µM],Emax [1] [%],inhibition [2] [%],inhibition [3] [%],inhibition [4] [%],inhibition [5],inhibition [6],inhibition [7]
O=C(CCc1ccc2ccccc2c1)NC1=C(C(=O)O)CCCC1,8.3,97,66,41,–,–,–,–
O=C(/C=C/c1cc2c(cc1Br)OCO2)NC1=C(C(=O)O)CCCC1,–,–,54,–,24,inactive,–,–
O=C(/C=C/c1cc2ccccc2nc1Cl)NC1=C(C(=O)O)CCCC1,27.4,79,52,37,–,–,–,–
O=C(/C=C/c1cc2c(cc1Cl)OCO2)NC1=C(C(=O)O)CCCC1,–,–,59,34,17,–,–,–
O=C(O)C1=C(NC(=O)[C@@H]2C[C@H]2c2ccc3ccccc3c2)CCCC1 (racemic),12.5,96,55,40,–,–,–,–
O=C(/C=C/c1ccc2cc(O)ccc2c1)NC1=C(C(=O)O)CCCC1,1.4,96,–,–,–,inactive,inactive,–
O=C(/C=C/c1ccc2ccccc2n1)NC1=C(C(=O)O)CCCC1,4.1,99,–,–,–,inactive,inactive,–
COc1ccc(/C=C/C(=O)NC2=C(C(=O)O)CCCC2)cc1OC,–,–,58,31,51,–,–,–
O=C(CCc1ccc2cc(O)ccc2c1)NC1=C(C(=O)O)CCCC1,1.9,97,–,26,–,–,inactive,–
O=C(/C=C/c1cccc2cccnc12)NC1=C(C(=O)O)CCCC1,–,–,54,–,–,inactive,–,inactive
COc1ccc2cc(/C=C/C(=O)NC3=C(C(=O)O)CCCC3)ccc2c1,–,–,–,26,–,–,inactive,inactive
O=C(/C=C/c1ccc2cccc(O)c2n1)NC1=C(C(=O)O)CCCC1,–,–,–,–,27,inactive,inactive,–
O=C(/C=C/c1ccc2ccccc2c1)NC1=C(C(=O)O)CCCC1,4.5,94,–,14,–,–,inactive,–
O=C(O)C1=C(NC(=O)[C@H]2C[C@H]2c2ccc3ccccc3c2)CCCC1 (racemic),–,–,–,–,34,inactive,inactive,–
O=C(/C=C/c1ccc2c(c1)OCCO2)NC1=C(C(=O)O)CCCC1,6.8,93,66,–,–,inactive,–,–
O=C(/C=C/C#Cc1ccccc1)NC1=C(C(=O)O)CCCC1,3.6,90,56,–,–,inactive,–,–

Structure (SMILES),EC50 [1] [µM],Emax [1] [%],inhibition [2] [%],inhibition [3] [%],inhibition [4] [%],inhibition [5],inhibition [6],inhibition [7]
Cc1ccc2cc(/C=C/C(=O)NC3=C(C(=O)O)CCCC3)ccc2n1,–,–,–,–,–,inactive,inactive,inactive
O=C(/C=C/c1ccnc2ccccc12)NC1=C(C(=O)O)CCCC1,–,–,–,–,–,inactive,inactive,inactive
O=C(CCc1ccc2ncccc2c1)NC1=C(C(=O)O)CCCC1,–,–,60,26,70,–,–,–
COc1ccc2nc(Cl)c(CCC(=O)NC3=C(C(=O)O)CCCC3)cc2c1,4.1,91,53,24,–,–,–,–
O=C(C#Cc1ccc2cc(O)ccc2c1)NC1=C(C(=O)O)CCCC1,0.9,98,–,–,–,inactive,inactive,–
O=C(CCc1ccc2c(c1)OCO2)NC1=C(C(=O)O)CCCC1,51.6,85,62,28,–,–,–,–
O=C(/C=C/c1ccc2c(c1)OCO2)NC1=C(C(=O)O)CCCC1,5.8,83,26,–,–,inactive,–,–
O=C(CCc1cccc2cccnc12)NC1=C(C(=O)O)CCCC1,–,–,55,–,60,inactive,–,–
COc1ccc2nc(Cl)c(/C=C/C(=O)NC3=C(C(=O)O)CCCC3)cc2c1,6.3,86,–,21,–,–,inactive,–
COc1ccc(/C=C/C(=O)NC2=C(C(=O)O)CCCC2)c(Cl)c1OC,26.3,95,48,36,–,–,–,–
O=C(/C=C/c1ccc2ncccc2c1)NC1=C(C(=O)O)CCCC1,–,–,39,24,68,–,–,–
COc1nc2ccccc2cc1/C=C/C(=O)NC1=C(C(=O)O)CCCC1,–,–,58,27,59,–,–,–
COc1cc(/C=C/C(=O)NC2=C(C(=O)O)CCCC2)cc(Br)c1OC,–,–,46,–,23,inactive,–,–
COc1cc2nc(/C=C/C(=O)NC3=C(C(=O)O)CCCC3)ccc2c(OC)c1OC,–,–,61,38,53,–,–,–
Cc1ccc2cc(CCC(=O)NC3=C(C(=O)O)CCCC3)ccc2n1,36.4,82,54,23,–,–,–,–
